Screening data as filed in PubChem BioAssay.
Runt-SMMHC FRET = blocks binding of human RUNX1 Runt domain to CBFb-SMMHC; Cerulean-Runt/Venus-CBFb-SMMHC FRET ratio 530/480, 1 h; Q01196+Q13951; inhibition, % at 20 µM; 0.74% of 220,000 active;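 active means mean inhibition across duplicate retests at 20 µM reaching about 50%, limit read from the data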;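 further: 0% = DMSO wells and 100% = wells with excess untagged CBFb-SMMHC; inhibitors lower the FRET ratio by blocking Runt binding to CBFb-SMMHC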
KLK7 zymogen act = activates the human kallikrein-7 zymogen | purified proKLK7, EDANS-DABCYL substrate fluorescence; 100% is mature enzyme control, 0% vehicle | 0.9% of 370,000 active | activation, % at 7 µM;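 active means activation above the mean of all tested compounds plus 3 SD, computed per campaign excluding outliers beyond control limits, cut at about 13% in these data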
MEX-5 binding = C. elegans MEX-5 TCR-2 RNA binding activity. Q9XUB2. MEX-5/FITC-TCR2 RNA binding, fluorescence polarization; active compounds read low. activity score (negative = inhibition of binding), % at 10 µM. 0.38% of 300,000 active;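 active means inhibition past about -25% in most replicates, and total fluorescence under double the plate's negative control median, limit read from the data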;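 further: 0% = DMSO and -100% = 5 µM competing unlabeled TCR2 RNA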
Target sequence (Q9XUB2 whole entry, looked up): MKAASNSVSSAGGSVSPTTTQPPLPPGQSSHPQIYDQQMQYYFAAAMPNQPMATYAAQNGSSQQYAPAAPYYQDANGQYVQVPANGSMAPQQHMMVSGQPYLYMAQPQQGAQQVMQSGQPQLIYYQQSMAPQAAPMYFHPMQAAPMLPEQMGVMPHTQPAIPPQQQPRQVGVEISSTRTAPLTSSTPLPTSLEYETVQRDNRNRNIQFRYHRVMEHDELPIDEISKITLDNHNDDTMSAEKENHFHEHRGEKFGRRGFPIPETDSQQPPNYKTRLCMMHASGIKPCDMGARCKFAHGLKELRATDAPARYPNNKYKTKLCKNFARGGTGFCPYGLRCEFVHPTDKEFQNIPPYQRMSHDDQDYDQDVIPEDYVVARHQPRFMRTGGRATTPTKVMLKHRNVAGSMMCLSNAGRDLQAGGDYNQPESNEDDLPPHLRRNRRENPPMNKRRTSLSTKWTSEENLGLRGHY
Runt-CBFb FRET = blocks binding of human RUNX1 Runt domain to CBFb; Cerulean-Runt/Venus-CBFb FRET ratio 530/480, 1 h; 0.46% of 220,000 active; inhibition, % at 20 µM;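 active means inhibition over about 50% at 20 µM in the single-dose screen, limit read from the data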;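 further: 0% = DMSO wells and 100% = excess unlabeled CBFb competitor control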
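Buffer or medium: Tris pH 7.5 buffer with BSA. Assay system: Cerulean-labeled Runt domain protein. Amount: each fluorescent fusion protein 100 nM. Read-out basis: loss of energy transfer signal. Incubation: 1 h compound exposure, room temperature. Probe or stimulus: Venus-CBFb binding partner, 100 nM. Detection: FRET, excitation 422 nm, emission at 530 and 480 nm.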
RanGTP-Imp inh = disruptors of Ran-importin-beta complex formation – biochemical, FRET, CFP-Ran, YFP-importin-beta, homogeneous, primary screen | inhibition, % (concentration not given with the values) | cell-free CFP-Ran/YFP-importin-beta FRET ratio | 1.1% of 300,000 active;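 active means more than half of the replicate wells show a fall in the fluorescence ratio signal beyond about 16%, limit read from the data, passing the limit was not always enough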;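 further: 0% = DMSO wells and 100% = Ran loaded with GDP instead of GTP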
* hit, by the source's call; ? = inconclusive; . = not tested or not shown; + = active, no number. A selection: hits, their analogues and other compounds. The true share with any hit is near 2.1%.

SMILES	Runt-SMMHC FRET	KLK7 zymogen act	MEX-5 binding	Runt-CBFb FRET	RanGTP-Imp inh
COc1cc(C2NC(=O)NC(C)=C2C(=O)OCc2ccc(C)cc2)cc(OC)c1O (configuration not stated)	2.4	-0.1	-1.7	-3.1	66.2*
CCN1/C(=C2/SC(=S)N(NC(C)=O)C2=O)Sc2ccccc21	.	0.2	-46.3*	.	-74.3
CN1OC[C@@H]2CN(C(=S)Nc3ccc(C#N)cc3)[C@H](c3ccc(N4CCCCC4)cc3)C[C@@H]21	.	0.7	.	.	.
CCOC(=O)N1CCC(Nc2nc3ccccc3nc2NS(=O)(=O)c2ccc(Cl)cc2)CC1	34.4	-0.3	0.7	10.8	19.3*
[O-][n+]1c2ccccc2cc2ccccc21	.	4.2	-1.8	.	79.0*
N#Cc1c(C(F)(F)F)cc(-c2ccccc2Cl)[nH]c1=O	6.2	9.9	1.7	1.4	-6.1
CC1=NN(C(=O)COc2ccc(C)c(C)c2)C(O)(c2ccccc2)C1 (configuration not stated)	1.0	-0.1	-0.4	1.3	22.0*
CCOc1ccc(NC(=O)CSc2nnnn2C2CC2)cc1S(=O)(=O)N1CCCC1	.	-0.1	.	.	.
O=C(O)CN1C(=O)C2C3CC(C2C1=O)C1C(c2ccc(F)cc2)c2sc(=O)[nH]c2SC31 (configuration not stated)	25.5	0.6	-4.1	33.4	79.1*
Cc1nnc(NC(=O)CSc2nnc(CNC(=O)C34CC5CC(CC(C5)C3)C4)n2C2CCCCC2)s1	2.8	-0.4	-0.3	-7.3	?
C[C@H](NC(=O)c1nc[nH]c1C(=O)N(C)CCO)c1ccccc1	.	0.5	.	.	.
Cc1ccc(-n2c3nc(=O)n(C)c(=O)c-3cc3ccccc32)cc1	81.1*	10.0	-2.2	10.0	86.2*
N=c1c(C(=O)NC2CCCCC2)cc2c(=O)n3ccccc3nc2n1CCc1ccccc1	.	-7.8	-25.8*	.	160.7*
CCOC(=O)C1CCN(C(=O)Nc2ccc3nc(-c4ccco4)c(-c4ccco4)nc3c2)CC1	-219.0	.	-4.3	-44.4	74.9*
CCOc1ccc(S(=O)(=O)Nc2cc(SCC(=O)O)c(O)c3ccccc23)cc1	.	-2.0	-50.9*	.	-2.9
O=C(COC(=O)c1cn(-c2ccccc2)nc1-c1ccc(F)cc1)Nc1ncc(Cl)cc1Cl	-1.4	-0.3	-3.9	-3.7	-2.7
COc1cc2c(cc1OC)C(C)N(C(=O)Cc1ccc(C(F)(F)F)cc1)CC2 (configuration not stated)	.	1.0	-1.9	.	3.4
CC(=O)Nc1nc2ncccn2c1-c1ccccc1	.	9.6	.	.	.
CCCNC(=O)c1c(N)n(-c2cc(OC)cc(OC)c2)c2nc3ccccc3nc12	108.7*	-17.6	0.2	33.1	58.4*
COc1cc(C2NC(=O)NC(C)=C2C(=O)OCc2ccc(C)cc2)cc(OC)c1OC (configuration not stated)	.	0.2	0.2	.	28.8*
CC(=O)N1CCc2c(sc(NC(=O)c3ccc([N+](=O)[O-])o3)c2C#N)C1	-8.1	0.8	-4.3	2.5	-1.6
COc1ccc(-n2c(SCC(=O)Nc3ccc(S(=O)(=O)Nc4nccs4)cc3)nnc2-c2ccccc2)cc1	.	0.0	.	.	.
CCOC(=O)C1=C(CSc2nc(C)ccc2C#N)OC(N)=C(C#N)C1c1cccc(OC)c1OC (configuration not stated)	8.3	9.7	3.7	23.7	18.5*
COc1ccc(S[C@]2(C(=O)N(C)C)CC(=O)N(c3ccccc3)[C@@H]2c2ccc(OC)cc2)cc1	.	0.2	.	.	.
Cc1cccnc1CNC(=O)C1(C)CCCN1CC(C)C (configuration not stated)	.	0.4	.	.	.
SMILES	Runt-SMMHC FRET	KLK7 zymogen act	MEX-5 binding	Runt-CBFb FRET	RanGTP-Imp inh
Cc1ccc(C(=O)N/N=c2\oc3ccccc3cc2C(N)=O)cc1	.	-0.8	-2.6	.	-5.1
CCn1c(C)c(C(C)=O)c(N2CCN(C(c3ccccc3)c3ccccc3)CC2)nc1=S	23.4	-0.4	-1.5	18.0	57.3*
CC(=O)Nc1cccc(-c2ccnc3c2CC(C)(C(=O)NCCc2ccccc2)O3)c1 (configuration not stated)	.	0.6	.	.	.
COc1ccccc1Cc1c(-c2ccc(C#N)cc2)nc2ccc(Br)cn12	.	-2.0	.	.	.
COc1ccc(NC(=O)CN2CCC(NC(=O)C3CCCCC3)CC2)c([N+](=O)[O-])c1	.	0.0	-91.9*	.	4.1
CCOc1ccc(C2=C/C(=C/c3cccnc3)C(=O)O2)cc1	77.6	0.2	-2.7	11.7	28.9*
Cc1nc([N+](=O)[O-])c(Sc2nc3ccc([N+](=O)[O-])cc3[nH]2)n1Cc1ccccc1	5.8	-0.4	-2.6	114.7*	-0.8
O=C(c1ccc(Cl)cc1)N1CCN(c2ccc(F)cc2)CC1	71.7*	-0.5	1.4	17.9	2.6
O=C(O)c1cccc(N/N=C/c2cccnc2)c1	2.1	1.4	0.4	-1.7	34.3*
O=C(/C=C/c1ccco1)NC(=S)Nc1cccc(C(=O)O)c1	.	-0.3	-34.4*	.	-1.2
[N-]=[N+]=NC(c1ccccc1)C(NC(=O)c1cc(C(F)(F)F)cc(C(F)(F)F)c1)c1ccccc1 (configuration not stated)	.	0.2	.	.	.
CCOc1ccc(N=c2oc3cc(O)ccc3cc2C(=O)NCC2CCCO2)cc1 (configuration not stated)	105.5*	5.8	-1.0	120.9*	184.1*
CCN1CCc2c(sc(NC(=O)c3ccc4ccccc4c3)c2C(N)=O)C1	.	-149.4	-45.8*	.	.
Cc1cc2c(c(=O)n1C)C(Cc1ccccc1)C(C#N)=C(N)O2 (configuration not stated)	145.6*	-95.3	0.8	122.9*	62.7*
COc1ccc2nc(N3CCCC(C(=O)NCCCN4C(C)CCCC4C)C3)sc2c1 (configuration not stated)	.	0.7	-1.5	.	-3.0
Cc1csc(NC(=O)c2ccc(Cl)nc2)n1	.	0.4	-3.2	.	-2.1
COc1ccc(CCC(=O)NNC(=O)c2ccc(F)cc2)cc1	.	0.0	-0.1	.	1.4
CCCNC(=O)N1C[C@H](O)COC[C@H]2O[C@@H](CC(=O)N[C@@H]3CCN(Cc4ccccc4)C3)CC[C@@H]21	.	4.2	.	.	.
COc1ccc(NC(=O)N(C)C[C@@H]2Oc3cc(C#CCN(C)C)ccc3S(=O)(=O)N([C@H](C)CO)C[C@H]2C)cc1	.	0.1	.	.	.
Cc1ccc(CNc2nc(C)nc3sc4c(c23)CCC4)cc1	-0.3	-0.2	1.5	-1.8	25.5*
COc1ccc2c(ccc[n+]2[O-])c1	.	0.0	.	.	.
CC1(C(=O)Nc2ccc3c(c2)OCCO3)CN(S(C)(=O)=O)CC(=O)N1Cc1cccc(C(F)(F)F)c1 (configuration not stated)	.	-0.5	.	.	.
O=C(/C=C/c1ccc([N+](=O)[O-])cc1)OCC(=O)c1ccc[nH]1	.	-0.7	.	.	.
